These results are taken from ChEMBL document CHEMBL3046018, “Design, syntheses and 3D-QSAR studies of novel N-phenyl pyrrolidin-2-ones and N-phenyl-1H-pyrrol-2-ones as protoporphyrinogen oxidase inhibitors” (Bioorg Med Chem, 2010).

One experiment has as its system Eclipta prostrata. Kind of experiment: Herbicidal activity against Eclipta prostrata assessed as growth inhibition at 150 g ai/ha using post-emergence protocol under greenhouse conditions measured 15 days after compound treatment. The format is functional. Conditions: 360 h, read-out: GI. Summed up: (§1)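 Post-emergence greenhouse spray on pot-grown broadleaf weeds at the 2-leaf stage. Formulation concentrates were diluted with water. Soil was clay, pH 6.5, 1.6% organic matter, 37.3% clay particles, CEC 12.1 mol/kg. The rate was total active ingredient divided by pot surface area. Untreated seedlings and DMF-treated seedlings served as controls.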

The subject of a further experiment is Chenopodium album. Kind of experiment: Herbicidal activity against Chenopodium album assessed as growth inhibition at 150 g ai/ha using post-emergence protocol under greenhouse conditions measured 15 days after compound treatment. The format is functional. To be noted: 360 h, read-out: GI. Summed up: as §1
The next experiment concerns Amaranthus retroflexus. Kind of experiment: Herbicidal activity against Amaranthus retroflexus assessed as growth inhibition at 150 g ai/ha using post-emergence protocol under greenhouse conditions measured 15 days after compound treatment. The format is functional. Conditions: 360 h, read-out: GI. An outline of the steps: as §1
In the next experiment the test system is Brassica juncea. The experiment in a line: Herbicidal activity against Brassica juncea assessed as growth inhibition at 150 g ai/ha using post-emergence protocol under greenhouse conditions measured 15 days after compound treatment. The format is functional. Conditions: 360 h, read-out: GI. An outline of the steps: as §1
A further experiment deals with Setaria viridis. The experiment in a line: Herbicidal activity against Setaria viridis assessed as growth inhibition at 150 g ai/ha using post-emergence protocol under greenhouse conditions measured 15 days after compound treatment. The format is functional. To be noted: 360 h, read-out: GI. An outline of the steps:
(§2)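 Grass weeds were grown in pots in the greenhouse and sprayed post-emergence at the 1-leaf stage. The spray was formulation concentrate diluted in water. Soil was clay, pH 6.5, 1.6% organic matter, 37.3% clay particles, CEC 12.1 mol/kg. The g.ai/ha rate was active ingredient over pot surface area. Controls were untreated and DMF-treated seedlings.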

A further experiment relates to Echinochloa crus-galli. Kind of experiment: Herbicidal activity against Echinochloa crus-galli (barnyard grass) assessed as growth inhibition at 150 g ai/ha using post-emergence protocol under greenhouse conditions measured 15 days after compound treatment. The format is functional. To be noted: 360 h, read-out: GI. An outline of the steps:
as §2

For another experiment, the system named is Digitaria sanguinalis. The experiment in a line: Herbicidal activity against Digitaria sanguinalis (hairy crabgrass) assessed as growth inhibition at 150 g ai/ha using post-emergence protocol under greenhouse conditions measured 15 days after compound treatment. The format is functional. Conditions: 360 h, read-out: GI. Summed up: as §2
For experiment [1], the target named is T1, Protoporphyrinogen oxidase (Homo sapiens, UniProt P50336).
T1 sequence (P50336 whole entry): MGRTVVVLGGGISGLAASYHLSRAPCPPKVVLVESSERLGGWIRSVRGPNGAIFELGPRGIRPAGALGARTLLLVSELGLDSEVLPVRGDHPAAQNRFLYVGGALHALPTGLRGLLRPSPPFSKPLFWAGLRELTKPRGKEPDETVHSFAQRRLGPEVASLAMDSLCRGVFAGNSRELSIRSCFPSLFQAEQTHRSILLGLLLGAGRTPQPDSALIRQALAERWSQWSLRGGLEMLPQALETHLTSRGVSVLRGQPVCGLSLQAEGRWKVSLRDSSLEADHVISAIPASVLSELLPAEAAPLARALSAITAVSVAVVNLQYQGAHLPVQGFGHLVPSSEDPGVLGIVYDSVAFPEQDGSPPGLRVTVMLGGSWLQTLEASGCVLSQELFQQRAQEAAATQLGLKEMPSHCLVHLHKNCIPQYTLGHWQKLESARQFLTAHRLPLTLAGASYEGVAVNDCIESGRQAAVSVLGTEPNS
The experiment in a line: Inhibition of Homo sapiens (human) protoporphyrinogen oxidase. To be noted: read-out: Ki.

As a reminder, the Ki is a measure of affinity in units of concentration, obtained from inhibition or displacement.

On to `CCOc1cc(N2CC3=C(CCCC3)C2=O)c(Cl)cc1Cl`, for which the inhibition of growth at 150 g/ha was 50% in the experiment on Eclipta prostrata; 50% with Chenopodium album; 50% in the experiment with Amaranthus retroflexus; below 50% in the experiment with Brassica juncea; below 50% in the experiment with Setaria viridis; below 50% in the experiment on Echinochloa crus-galli. Further, the inhibition of growth at 150 g/ha with Digitaria sanguinalis was below 50%. Moreover, the inhibition constant (Ki) in experiment [1] came to 670 nM.
As to `CCOc1cc(N2CC3=C(CCCC3)C2=O)c(F)cc1Cl`, the inhibition of growth at 150 g/ha with Eclipta prostrata was 50%; in the experiment on Chenopodium album, 100%; in the experiment on Amaranthus retroflexus, above 80%; in the experiment with Brassica juncea, 50%; in the experiment with Setaria viridis, above 80%; in the experiment with Echinochloa crus-galli, above 80%. Further, the inhibition of growth at 150 g/ha with Digitaria sanguinalis is above 80%. In addition, the inhibition constant Ki in experiment [1] came to 200 nM.
Take `CCCOc1cc(N2CC3=C(CCCC3)C2=O)c(Cl)cc1Cl`: the inhibition of growth at 150 g/ha in the experiment with Eclipta prostrata was below 50%; in the experiment on Chenopodium album, below 50%; in the experiment with Amaranthus retroflexus, above 80%; in the experiment with Brassica juncea, below 50%; in the experiment with Setaria viridis it was below 50%; in the experiment on Echinochloa crus-galli it was below 50%. For the same molecule, in the experiment on Digitaria sanguinalis, the inhibition of growth at 150 g/ha is below 50%. For the same molecule, the Ki in experiment [1] worked out at 300 nM.
Regarding `CCCOc1cc(N2CC3=C(CCCC3)C2=O)c(F)cc1Cl`, the inhibition of growth at 150 g/ha is 100% with Eclipta prostrata; 100% with Chenopodium album; above 80% in the experiment with Amaranthus retroflexus; above 80% in the experiment with Brassica juncea; above 80% in the experiment on Setaria viridis; above 80% in the experiment with Echinochloa crus-galli. Moreover, the inhibition of growth at 150 g/ha with Digitaria sanguinalis is above 80%. The inhibition constant Ki in experiment [1] is 95 nM.
Take `C=CCOc1cc(N2CC3=C(CCCC3)C2=O)c(F)cc1Cl`: the inhibition of growth at 150 g/ha with Eclipta prostrata was 100%; in the experiment on Chenopodium album, 100%; in the experiment on Amaranthus retroflexus, 100%; in the experiment on Brassica juncea, above 80%; in the experiment on Setaria viridis, above 80%; in the experiment on Echinochloa crus-galli, above 80%. Moreover, in the experiment with Digitaria sanguinalis, the inhibition of growth at 150 g/ha is above 80%. Further, the Ki in experiment [1] is 120 nM.
For the molecule `O=C1C2=C(CCCC2)C(O)N1c1cc(O)c(Br)cc1F` (centres undefined), the inhibition of growth at 150 g/ha in the experiment with Eclipta prostrata was 50%; in the experiment with Chenopodium album it was 50%; with Amaranthus retroflexus, 50%; with Brassica juncea it was below 50%; in the experiment with Setaria viridis it was below 50%; in the experiment with Echinochloa crus-galli, below 50%. Besides, the inhibition of growth at 150 g/ha with Digitaria sanguinalis amounted to 50%. The Ki in experiment [1] came to 19300 nM.
In the case of `O=C1C2=C(CCCC2)C(O)N1c1cc(OCc2cccc(F)c2)c(Cl)cc1F` (centres undefined), the inhibition of growth at 150 g/ha in the experiment with Eclipta prostrata is 50%; in the experiment with Chenopodium album it was 50%; in the experiment on Amaranthus retroflexus it was above 80%; in the experiment with Brassica juncea it was 50%; with Setaria viridis, below 50%; in the experiment with Echinochloa crus-galli, below 50%. Moreover, the inhibition of growth at 150 g/ha with Digitaria sanguinalis was 50%. For the same molecule, the Ki in experiment [1] turned out to be 780 nM.
For the molecule `O=C1C2=C(CCCC2)C(O)N1c1cc(OCc2cccc(Cl)c2)c(Cl)cc1F` (centres undefined), the inhibition of growth at 150 g/ha with Eclipta prostrata was 50%; with Chenopodium album, 50%; in the experiment with Amaranthus retroflexus it was 50%; with Brassica juncea, 50%; in the experiment on Setaria viridis it was below 50%; with Echinochloa crus-galli, below 50%. For the same molecule, in the experiment with Digitaria sanguinalis, the inhibition of growth at 150 g/ha is below 50%. Also, the Ki in experiment [1] turned out to be 530 nM.
Regarding `C=CCOc1cc(N2C(=O)C3=C(CCCC3)C2O)c(Cl)cc1Cl` (centres undefined), the inhibition of growth at 150 g/ha was 50% in the experiment on Eclipta prostrata; 50% in the experiment on Chenopodium album; 50% with Amaranthus retroflexus; 50% in the experiment on Brassica juncea; below 50% in the experiment with Setaria viridis; below 50% in the experiment on Echinochloa crus-galli. Further, the inhibition of growth at 150 g/ha in the experiment on Digitaria sanguinalis was below 50%. Also, the Ki in experiment [1] was 7450 nM.
Take `C=CCOc1cc(N2C(=O)C3=C(CCCC3)C2O)c(F)cc1Cl` (centres undefined): the inhibition of growth at 150 g/ha was 50% in the experiment with Eclipta prostrata; above 80% in the experiment on Chenopodium album; above 80% in the experiment on Amaranthus retroflexus; 50% with Brassica juncea; below 50% in the experiment on Setaria viridis; below 50% in the experiment with Echinochloa crus-galli. Also, the inhibition of growth at 150 g/ha in the experiment with Digitaria sanguinalis was below 50%. In experiment [1], the inhibition constant Ki amounted to 1030 nM.
Consider `CCOc1cc(Cl)c([N+](=O)[O-])cc1N1C(=O)C2=C(CCCC2)C1O` (centres undefined), for which the inhibition of growth at 150 g/ha in the experiment on Eclipta prostrata was 50%; in the experiment on Chenopodium album, 50%; in the experiment on Amaranthus retroflexus, above 80%; in the experiment on Brassica juncea, below 50%; in the experiment with Setaria viridis it was below 50%; in the experiment with Echinochloa crus-galli it was below 50%. In addition, the inhibition of growth at 150 g/ha in the experiment with Digitaria sanguinalis is below 50%. Moreover, in experiment [1], the Ki came out at 359000 nM.
Take `C=CCOC1C2=C(CCCC2)C(=O)N1c1cc(O)c(Br)cc1F` (centres undefined): the inhibition of growth at 150 g/ha in the experiment on Eclipta prostrata is 50%; in the experiment with Chenopodium album it was 50%; with Amaranthus retroflexus it was 50%; in the experiment on Brassica juncea, below 50%; in the experiment on Setaria viridis, below 50%; in the experiment on Echinochloa crus-galli, 50%. In the experiment with Digitaria sanguinalis, the inhibition of growth at 150 g/ha worked out at 50%. Moreover, in experiment [1], the Ki was 41400 nM.
Consider `COC1C2=C(CCCC2)C(=O)N1c1cc(OCc2cccc(Cl)c2)c(Cl)cc1F` (centres undefined), for which the inhibition of growth at 150 g/ha was 50% with Eclipta prostrata; 50% with Chenopodium album; 50% in the experiment with Amaranthus retroflexus; 50% in the experiment with Brassica juncea; below 50% with Setaria viridis; 50% in the experiment with Echinochloa crus-galli. Besides, the inhibition of growth at 150 g/ha in the experiment on Digitaria sanguinalis was below 50%. In addition, the Ki in experiment [1] was 1030 nM.
For `COc1cc(N2C(=O)C3=C(CCCC3)C2OC)c(F)cc1Cl` (centres undefined), the inhibition of growth at 150 g/ha in the experiment with Eclipta prostrata is 50%; with Chenopodium album it was above 80%; with Amaranthus retroflexus, above 80%; in the experiment on Brassica juncea it was 50%; with Setaria viridis, 50%; in the experiment with Echinochloa crus-galli it was 50%. Further, the inhibition of growth at 150 g/ha with Digitaria sanguinalis worked out at 50%. Further, the inhibitory constant (Ki) in experiment [1] stood at 4490 nM.
Take `C=CCOC1C2=C(CCCC2)C(=O)N1c1cc(OCc2cccc(Cl)c2)c(Cl)cc1F` (centres undefined): the inhibition of growth at 150 g/ha in the experiment on Eclipta prostrata is 50%; in the experiment on Chenopodium album, below 50%; in the experiment with Amaranthus retroflexus, above 80%; in the experiment on Brassica juncea, below 50%; in the experiment on Setaria viridis it was below 50%; in the experiment with Echinochloa crus-galli, below 50%. For the same molecule, the inhibition of growth at 150 g/ha in the experiment with Digitaria sanguinalis is 50%. Moreover, the inhibition constant (Ki) in experiment [1] was 66600 nM.
Regarding `C=CCOc1cc(N2C(=O)C3=C(CCCC3)C2OCC=C)c(F)cc1Cl` (centres undefined), the inhibition of growth at 150 g/ha in the experiment on Eclipta prostrata was above 80%; in the experiment on Chenopodium album it was above 80%; in the experiment with Amaranthus retroflexus, 100%; in the experiment on Brassica juncea, 100%; in the experiment on Setaria viridis it was above 80%; with Echinochloa crus-galli it was 50%. Moreover, the inhibition of growth at 150 g/ha with Digitaria sanguinalis was above 80%. The Ki in experiment [1] stood at 33100 nM.
As to `C=CCOC1C2=C(CCCC2)C(=O)N1c1cc(OCC)c(Cl)cc1F` (centres undefined), the inhibition of growth at 150 g/ha with Eclipta prostrata came out at 100%; with Chenopodium album it was 100%; in the experiment on Amaranthus retroflexus it was 100%; with Brassica juncea, 50%; with Setaria viridis it was 50%; in the experiment on Echinochloa crus-galli, 50%. The inhibition of growth at 150 g/ha in the experiment on Digitaria sanguinalis is 50%. Besides, in experiment [1], the inhibition constant Ki is 7020 nM.
For `O=C1NC(=O)c2cc(Cl)ccc21` [4-CHLORO-PHTHALIMIDE], in experiment [1], the Ki turned out to be 87900 nM.
For the molecule `Cc1nn(-c2cc(NS(C)(=O)=O)c(Cl)cc2Cl)c(=O)n1C(F)F` [SULFENTRAZONE], the inhibition of growth at 150 g/ha in the experiment on Eclipta prostrata was 100%; with Chenopodium album, 100%; with Amaranthus retroflexus, 100%; in the experiment with Brassica juncea it was 100%; with Setaria viridis, above 80%; with Echinochloa crus-galli it was below 50%. Besides, the inhibition of growth at 150 g/ha with Digitaria sanguinalis is below 50%.
